# Results as given in ChEMBL document CHEMBL2440065, “Identification of a novel benzoxazolone derivative as a selective, orally active 18 kDa translocator protein (TSPO) ligand” (J Med Chem, 2013).
# The source made the active and inactive calls. The rule behind the calls is not given here.
# What was measured:
# [1] = Ratio of drug level in brain to blood in rat at 10 mg/kg, po; format: ADME, organism-based; parameters: dose 10 mg/kg, route oral
# How it was run: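 Rats dosed orally at 10 mg/kg (HCl salt); brain and blood drug concentrations measured and expressed as brain/blood ratio.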
# [2] = Solubility of the compound at pH 6.8; format: physicochemical; conditions: buffer
# How it was run: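 Solubility measured in pH 6.8 buffer containing bile acids; compound tested as free base and as HCl salt.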
# Mus musculus = test: Neurotoxicity in ddY mouse assessed as motor impairment at 300 mg/kg, po after 1 hr by horizontal rotarod test; format: toxicity, organism-based; parameters: dose 300 mg/kg, route oral; conditions: in vivo
# [3] = target: Galanin receptor type 1 (Homo sapiens) (UniProt P47211); test: Binding affinity to human GAL1 receptor at 10 uM by radioligand binding assay
# How it was run: (§1)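 Radioligand binding profiling panel across receptors and transporters linked to CNS, cardiovascular and pulmonary adverse events. Each target was tested once at 10 μM, run in duplicate.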
# Rattus norvegicus [4] = species on record: Rattus norvegicus; test: Binding affinity to rat strychnine-sensitive glycine receptor at 10 uM by radioligand binding assay
# How it was run: (§2)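 Off-target radioligand binding panel: compound tested in duplicate at a single concentration of 10 μM in each assay. Activity is reported as percent inhibition of radioligand binding.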
# [5] = target: Neuropeptide Y receptor type 1 (Homo sapiens) (UniProt P25929); test: Binding affinity to human Neuropeptide Y receptor Y1 at 10 uM by radioligand binding assay; how it was run: as §1
# [6] = target: Corticotropin-releasing factor receptor 1 (Homo sapiens) (UniProt P34998); test: Binding affinity to human CRF1 receptor at 10 uM by radioligand binding assay; how it was run: as §1
# Sequence of Corticotropin-releasing factor receptor 1 (Homo sapiens) (P34998 whole entry): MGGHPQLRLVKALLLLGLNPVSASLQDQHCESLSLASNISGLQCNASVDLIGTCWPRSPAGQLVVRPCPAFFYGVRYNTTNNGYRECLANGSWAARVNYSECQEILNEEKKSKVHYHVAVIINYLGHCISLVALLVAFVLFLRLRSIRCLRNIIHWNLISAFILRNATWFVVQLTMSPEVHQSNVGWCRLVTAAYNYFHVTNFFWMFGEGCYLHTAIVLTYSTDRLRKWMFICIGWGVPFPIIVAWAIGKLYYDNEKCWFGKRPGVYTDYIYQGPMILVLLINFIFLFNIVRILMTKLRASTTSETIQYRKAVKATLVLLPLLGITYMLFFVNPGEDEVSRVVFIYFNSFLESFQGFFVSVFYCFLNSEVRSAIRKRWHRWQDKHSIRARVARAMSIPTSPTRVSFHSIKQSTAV
# [7] = target: Beta-1 adrenergic receptor (Homo sapiens) (UniProt P08588); test: Binding affinity to human adrenergic beta1 receptor at 10 uM by radioligand binding assay; how it was run: as §1
# [8] = target: Nociceptin receptor (Homo sapiens) (UniProt P41146); test: Binding affinity to human ORL1 receptor at 10 uM by radioligand binding assay; how it was run: as §1
# Sequence of Nociceptin receptor (Homo sapiens) (P41146 whole entry): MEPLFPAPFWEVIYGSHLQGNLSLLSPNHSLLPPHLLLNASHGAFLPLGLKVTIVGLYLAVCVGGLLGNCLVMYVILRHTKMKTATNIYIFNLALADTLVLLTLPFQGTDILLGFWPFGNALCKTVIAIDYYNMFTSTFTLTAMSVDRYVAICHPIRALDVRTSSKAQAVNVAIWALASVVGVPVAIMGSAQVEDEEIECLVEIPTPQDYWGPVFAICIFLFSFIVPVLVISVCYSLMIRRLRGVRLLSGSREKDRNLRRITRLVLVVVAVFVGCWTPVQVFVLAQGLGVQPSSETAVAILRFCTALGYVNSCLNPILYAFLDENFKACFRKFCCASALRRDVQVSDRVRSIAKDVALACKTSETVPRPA
# [9] = target: Bombesin receptor subtype-3 (Homo sapiens) (UniProt P32247); test: Binding affinity to human bombesin BB3 receptor at 10 uM by radioligand binding assay; how it was run: as §1
# Sequence of Bombesin receptor subtype-3 (Homo sapiens) (P32247 whole entry): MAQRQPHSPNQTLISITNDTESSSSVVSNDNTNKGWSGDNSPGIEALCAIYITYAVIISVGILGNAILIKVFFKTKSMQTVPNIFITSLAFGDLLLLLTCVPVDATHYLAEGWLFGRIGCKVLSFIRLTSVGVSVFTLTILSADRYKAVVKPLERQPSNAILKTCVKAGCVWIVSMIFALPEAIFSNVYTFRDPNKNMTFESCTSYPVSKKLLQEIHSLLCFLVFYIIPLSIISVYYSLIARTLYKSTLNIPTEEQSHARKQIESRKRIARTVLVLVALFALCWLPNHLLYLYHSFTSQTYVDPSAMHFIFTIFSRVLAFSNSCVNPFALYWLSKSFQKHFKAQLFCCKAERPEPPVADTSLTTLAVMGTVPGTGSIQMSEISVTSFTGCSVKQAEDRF
# Rattus norvegicus [10] = species on record: Rattus norvegicus; test: Binding affinity to rat GABAA receptor TBOB binding site at 10 uM by radioligand binding assay; how it was run: as §2
# Rattus norvegicus [11] = species on record: Rattus norvegicus; test: Binding affinity to rat kainate receptor at 10 uM by radioligand binding assay; how it was run: as §2
# [12] = target: Mu-type opioid receptor (Homo sapiens) (UniProt P35372); test: Binding affinity to human mu opiate receptor at 10 uM by radioligand binding assay; how it was run: as §1
# [13] = target: Cholecystokinin receptor type A (Homo sapiens) (UniProt P32238); test: Binding affinity to human CCK1 receptor at 10 uM by radioligand binding assay; how it was run: as §1
# [14] = target: 5-hydroxytryptamine receptor 4 (Cavia porcellus) (UniProt O70528); test: Binding affinity to guinea pig serotonin 5HT4 receptor at 10 uM by radioligand binding assay; how it was run: as §1
# [15] = target: Somatostatin receptor type 2 (Homo sapiens) (UniProt P30874); test: Binding affinity to human somatostatin sst2 receptor at 10 uM by radioligand binding assay; how it was run: as §1
# Sequence of Somatostatin receptor type 2 (Homo sapiens) (P30874 whole entry): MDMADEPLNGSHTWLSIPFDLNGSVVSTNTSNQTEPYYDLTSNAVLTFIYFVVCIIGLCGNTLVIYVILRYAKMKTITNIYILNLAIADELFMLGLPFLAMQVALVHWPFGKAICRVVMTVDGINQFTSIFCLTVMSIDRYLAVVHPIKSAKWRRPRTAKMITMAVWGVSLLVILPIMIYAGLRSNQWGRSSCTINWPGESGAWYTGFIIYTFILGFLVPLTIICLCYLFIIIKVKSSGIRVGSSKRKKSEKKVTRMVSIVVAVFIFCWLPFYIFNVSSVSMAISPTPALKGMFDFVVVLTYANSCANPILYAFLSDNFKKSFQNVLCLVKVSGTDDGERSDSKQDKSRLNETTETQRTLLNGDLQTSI
# Rattus norvegicus [16] = species on record: Rattus norvegicus; test: Binding affinity to rat GABAA receptor agonist binding site at 10 uM by radioligand binding assay; how it was run: as §2
# [17] = target: Melanocortin receptor 4 (Homo sapiens) (UniProt P32245); test: Binding affinity to human melanocortin MC4 receptor at 10 uM by radioligand binding assay; how it was run: as §1
# [18] = target: Beta-2 adrenergic receptor (Homo sapiens) (UniProt P07550); test: Binding affinity to human adrenergic beta2 receptor at 10 uM by radioligand binding assay; how it was run: as §1
# Sequence of Beta-2 adrenergic receptor (Homo sapiens) (P07550 whole entry, looked up): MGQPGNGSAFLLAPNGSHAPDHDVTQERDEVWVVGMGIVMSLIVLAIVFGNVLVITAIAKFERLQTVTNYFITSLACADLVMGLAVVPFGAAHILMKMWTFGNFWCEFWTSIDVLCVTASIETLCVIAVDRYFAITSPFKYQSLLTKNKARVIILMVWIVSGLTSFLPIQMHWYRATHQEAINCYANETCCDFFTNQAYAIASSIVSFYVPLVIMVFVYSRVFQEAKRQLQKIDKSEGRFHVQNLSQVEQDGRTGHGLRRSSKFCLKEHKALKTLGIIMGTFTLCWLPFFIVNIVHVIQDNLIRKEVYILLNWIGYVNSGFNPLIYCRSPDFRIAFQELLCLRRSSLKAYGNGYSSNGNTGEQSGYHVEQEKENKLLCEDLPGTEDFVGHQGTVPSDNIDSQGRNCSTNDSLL
# [19] = target: Sodium-dependent noradrenaline transporter (Homo sapiens) (UniProt P23975); test: Binding affinity to human norepinephrine transporter at 10 uM by radioligand binding assay; how it was run: as §1
# [20] = target: Glucocorticoid receptor (Homo sapiens) (UniProt P04150); test: Binding affinity to human glucocorticoid receptor at 10 uM by radioligand binding assay; how it was run: as §1
# [21] = target: Neuropeptide Y receptor type 2 (Homo sapiens) (UniProt P49146); test: Binding affinity to human Neuropeptide Y receptor Y2 at 10 uM by radioligand binding assay; how it was run: as §1
# [22] = target: Sigma non-opioid intracellular receptor 1 (Homo sapiens) (UniProt Q99720); test: Binding affinity to human sigma1 receptor at 10 uM by radioligand binding assay; how it was run: as §1
# [23] = target: Muscarinic acetylcholine receptor M2 (Homo sapiens) (UniProt P08172); test: Binding affinity to human muscarinic M2 receptor at 10 uM by radioligand binding assay; how it was run: as §1
# [24] = target: Cannabinoid receptor 1 (Homo sapiens) (UniProt P21554); test: Binding affinity to human CB1 receptor at 10 uM by radioligand binding assay; how it was run: as §1
# Sequence of Cannabinoid receptor 1 (Homo sapiens) (P21554 whole entry): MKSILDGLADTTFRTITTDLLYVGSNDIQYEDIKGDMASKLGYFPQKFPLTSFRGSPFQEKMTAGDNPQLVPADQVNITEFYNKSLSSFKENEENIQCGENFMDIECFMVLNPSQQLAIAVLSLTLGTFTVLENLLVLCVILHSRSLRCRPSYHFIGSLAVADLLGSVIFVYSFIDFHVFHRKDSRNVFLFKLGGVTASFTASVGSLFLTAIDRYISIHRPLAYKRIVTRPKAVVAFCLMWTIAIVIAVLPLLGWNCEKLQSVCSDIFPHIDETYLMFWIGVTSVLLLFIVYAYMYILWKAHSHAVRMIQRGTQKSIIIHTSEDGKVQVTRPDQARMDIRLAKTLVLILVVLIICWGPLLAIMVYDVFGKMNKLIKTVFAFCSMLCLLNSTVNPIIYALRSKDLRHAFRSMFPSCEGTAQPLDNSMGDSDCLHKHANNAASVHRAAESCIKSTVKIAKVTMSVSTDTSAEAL
# [25] = target: Histamine H3 receptor (Homo sapiens) (UniProt Q9Y5N1); test: Binding affinity to human histamine H3 receptor at 10 uM by radioligand binding assay; how it was run: as §1
# [26] = target: Adenosine receptor A2a (Homo sapiens) (UniProt P29274); test: Binding affinity to human adenosine A2A receptor at 10 uM by radioligand binding assay; how it was run: as §1
# Sequence of Adenosine receptor A2a (Homo sapiens) (P29274 whole entry): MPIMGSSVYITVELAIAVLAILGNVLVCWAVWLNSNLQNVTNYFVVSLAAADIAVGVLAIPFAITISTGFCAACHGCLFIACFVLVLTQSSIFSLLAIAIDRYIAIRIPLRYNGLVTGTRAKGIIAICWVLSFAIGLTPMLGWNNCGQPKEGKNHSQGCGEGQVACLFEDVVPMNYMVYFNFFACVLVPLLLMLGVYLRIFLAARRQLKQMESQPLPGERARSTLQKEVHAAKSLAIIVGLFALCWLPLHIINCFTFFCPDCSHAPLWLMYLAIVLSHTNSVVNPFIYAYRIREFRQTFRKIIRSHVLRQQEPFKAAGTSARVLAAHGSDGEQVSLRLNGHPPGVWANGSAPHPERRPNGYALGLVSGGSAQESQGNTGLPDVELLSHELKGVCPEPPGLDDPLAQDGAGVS
# [27] = target: Type-2 angiotensin II receptor (Homo sapiens) (UniProt P50052); test: Binding affinity to human angiotensin AT2 receptor at 10 uM by radioligand binding assay; how it was run: as §1
# [28] = target: Type-1 angiotensin II receptor (Homo sapiens) (UniProt P30556); test: Binding affinity to human angiotensin AT1 receptor at 10 uM by radioligand binding assay; how it was run: as §1
# [29] = target: Vasopressin V1b receptor (Homo sapiens) (UniProt P47901); test: Binding affinity to human vasopressin V1B receptor at 10 uM by radioligand binding assay; how it was run: as §1
# Sequence of Vasopressin V1b receptor (Homo sapiens) (P47901 whole entry): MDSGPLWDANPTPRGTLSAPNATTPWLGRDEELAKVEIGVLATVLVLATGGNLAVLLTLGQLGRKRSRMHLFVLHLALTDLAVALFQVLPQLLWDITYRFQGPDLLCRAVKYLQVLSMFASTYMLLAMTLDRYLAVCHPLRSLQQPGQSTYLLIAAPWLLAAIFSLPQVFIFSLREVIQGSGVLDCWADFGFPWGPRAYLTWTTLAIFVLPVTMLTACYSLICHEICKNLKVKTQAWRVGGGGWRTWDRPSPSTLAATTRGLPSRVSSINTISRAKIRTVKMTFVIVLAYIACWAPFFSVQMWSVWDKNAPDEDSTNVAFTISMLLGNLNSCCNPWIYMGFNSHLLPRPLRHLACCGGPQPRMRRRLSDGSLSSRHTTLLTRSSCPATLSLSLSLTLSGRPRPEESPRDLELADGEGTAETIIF
# [30] = target: Sodium-dependent dopamine transporter (Homo sapiens) (UniProt Q01959); test: Binding affinity to human dopamine transporter at 10 uM by radioligand binding assay; how it was run: as §1
# [31] = target: Vasopressin V1a receptor (Homo sapiens) (UniProt P37288); test: Binding affinity to human vasopressin V1A receptor at 10 uM by radioligand binding assay; how it was run: as §1
# [32] = target: Phosphodiesterase 4 (Homo sapiens) (UniProt P27815+Q08499+Q07343+Q08493); test: Inhibition of human phosphodiesterase PDE4 at 10 uM; format: protein assay
# Rattus norvegicus [33] = test: Anxiolytic-like activity in Sprague-Dawley rat vogel conflict model assessed as increase in number of shocks at 1 mg/kg, po after 1 hr; format: functional, organism-based; parameters: dose 1 mg/kg
# [34] = target: 5-hydroxytryptamine receptor 3A (Homo sapiens) (UniProt P46098); test: Binding affinity to human serotonin 5HT3 receptor at 10 uM by radioligand binding assay; how it was run: as §1
# Sequence of 5-hydroxytryptamine receptor 3A (Homo sapiens) (P46098 whole entry): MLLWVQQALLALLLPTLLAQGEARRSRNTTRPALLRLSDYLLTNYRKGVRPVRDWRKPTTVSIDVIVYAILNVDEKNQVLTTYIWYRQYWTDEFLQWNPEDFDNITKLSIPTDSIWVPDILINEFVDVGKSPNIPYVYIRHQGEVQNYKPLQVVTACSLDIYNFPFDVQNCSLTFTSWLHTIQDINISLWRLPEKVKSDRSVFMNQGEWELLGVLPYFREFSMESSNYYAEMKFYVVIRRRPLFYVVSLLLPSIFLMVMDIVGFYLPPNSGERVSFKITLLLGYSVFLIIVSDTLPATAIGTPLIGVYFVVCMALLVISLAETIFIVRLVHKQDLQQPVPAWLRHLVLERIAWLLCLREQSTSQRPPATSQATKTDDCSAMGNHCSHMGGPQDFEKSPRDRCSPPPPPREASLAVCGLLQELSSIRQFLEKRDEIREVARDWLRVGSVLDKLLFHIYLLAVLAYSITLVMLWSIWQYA
# [35] = target: D(1A) dopamine receptor (Homo sapiens) (UniProt P21728); test: Binding affinity to human dopamine D1 receptor at 10 uM by radioligand binding assay; how it was run: as §1
# [36] = target: Substance-P receptor (Homo sapiens) (UniProt P25103); test: Binding affinity to human tachykinin NK1 receptor at 10 uM by radioligand binding assay; how it was run: as §1
# [37] = target: 5-hydroxytryptamine receptor 2A (Rattus norvegicus) (UniProt P14842); test: Binding affinity to rat non-selective serotonin 5HT2 receptor at 10 uM by radioligand binding assay; how it was run: as §1
# Sequence of 5-hydroxytryptamine receptor 2A (Rattus norvegicus) (P14842 whole entry): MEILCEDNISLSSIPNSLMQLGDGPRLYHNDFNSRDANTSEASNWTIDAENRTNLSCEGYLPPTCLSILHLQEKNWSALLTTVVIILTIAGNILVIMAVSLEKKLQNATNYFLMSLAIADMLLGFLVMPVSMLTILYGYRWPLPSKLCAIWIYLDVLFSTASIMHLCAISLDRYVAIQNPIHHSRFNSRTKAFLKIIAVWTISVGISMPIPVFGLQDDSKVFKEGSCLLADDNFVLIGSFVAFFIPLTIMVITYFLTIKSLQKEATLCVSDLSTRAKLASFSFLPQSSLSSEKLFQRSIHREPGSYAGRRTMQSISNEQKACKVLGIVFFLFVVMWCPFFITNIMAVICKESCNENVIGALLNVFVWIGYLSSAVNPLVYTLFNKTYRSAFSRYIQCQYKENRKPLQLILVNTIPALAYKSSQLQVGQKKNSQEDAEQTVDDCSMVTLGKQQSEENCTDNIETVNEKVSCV
# [38] = target: Alpha-2A adrenergic receptor (Homo sapiens) (UniProt P08913); test: Binding affinity to human adrenergic alpha2A receptor at 10 uM by radioligand binding assay; how it was run: as §1
# Rattus norvegicus [39] = species on record: Rattus norvegicus; test: Displacement of [3H]flumazenil from Sprague-Dawley rat cerebral cortex CBR at 10 uM after 1 hr by liquid scintillation counting analysis; format: tissue-based
# Rattus norvegicus [40] = species on record: Rattus norvegicus; test: Binding affinity to rat L-type calcium channel dihydropyridine binding site at 10 uM by radioligand binding assay; how it was run: as §2
# Rattus norvegicus [41] = species on record: Rattus norvegicus; test: Binding affinity to rat non-selective GABAB receptor at 10 uM by radioligand binding assay; how it was run: as §2
# Rattus norvegicus [42] = species on record: Rattus norvegicus; test: Binding affinity to rat N-methyl D-aspartate receptor phencyclidine binding site at 10 uM by radioligand binding assay; how it was run: as §2
# [43] = target: Gastrin/cholecystokinin type B receptor (Homo sapiens) (UniProt P32239); test: Binding affinity to human CCK2 receptor at 10 uM by radioligand binding assay; how it was run: as §1
# Rattus norvegicus [44] = species on record: Rattus norvegicus; test: Binding affinity to rat N-type calcium channel at 10 uM by radioligand binding assay; how it was run: as §2
# Homo sapiens = species on record: Homo sapiens; test: Binding affinity to human nicotinic acetylcholine receptor at 10 uM by radioligand binding assay; how it was run: as §2
# [45] = target: Estrogen receptor beta (Homo sapiens) (UniProt Q92731); test: Binding affinity to human ERbeta at 10 uM by radioligand binding assay; how it was run: as §1
# [46] = target: 5-hydroxytryptamine receptor 6 (Homo sapiens) (UniProt P50406); test: Binding affinity to human serotonin 5HT6 receptor at 10 uM by radioligand binding assay; how it was run: as §1
# Sequence of 5-hydroxytryptamine receptor 6 (Homo sapiens) (P50406 whole entry): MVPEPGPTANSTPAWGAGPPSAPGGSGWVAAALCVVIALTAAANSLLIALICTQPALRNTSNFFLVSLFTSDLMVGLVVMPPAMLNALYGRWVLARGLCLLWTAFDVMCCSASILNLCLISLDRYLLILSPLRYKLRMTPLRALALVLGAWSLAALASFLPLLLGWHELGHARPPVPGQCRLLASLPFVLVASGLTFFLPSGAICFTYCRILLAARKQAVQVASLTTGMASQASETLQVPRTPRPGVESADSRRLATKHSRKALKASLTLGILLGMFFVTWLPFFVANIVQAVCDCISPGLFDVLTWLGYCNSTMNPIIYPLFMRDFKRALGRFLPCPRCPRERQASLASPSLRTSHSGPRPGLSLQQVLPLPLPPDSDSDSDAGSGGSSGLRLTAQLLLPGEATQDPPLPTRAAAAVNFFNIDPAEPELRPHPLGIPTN
# [47] = target: Adenosine receptor A1 (Homo sapiens) (UniProt P30542); test: Binding affinity to human adenosine A1 receptor at 10 uM by radioligand binding assay; how it was run: as §1
# [48] = target: Muscarinic acetylcholine receptor M3 (Homo sapiens) (UniProt P20309); test: Binding affinity to human muscarinic M3 receptor at 10 uM by radioligand binding assay; how it was run: as §1
# Mesocricetus auratus = species on record: Mesocricetus auratus; test: Binding affinity to syrian hamster ATP-sensitive potassium channel at 10 uM by radioligand binding assay; how it was run: as §2
# [49] = target: Amine oxidase [flavin-containing] A (Homo sapiens, UniProt P21397); test: Inhibition of human MAO-A at 10 uM
# [50] = Solubility of the compound at pH 2.5 by HPLC analysis; format: physicochemical; conditions: buffer
# How it was run: (§3)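 Compound (1 mg) shaken in 0.4 mL buffered solution at pH 7.4 or pH 2.5, then centrifuged; dissolved compound in the supernatant quantified by HPLC.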
# [51] = Solubility of the compound at pH 7.4 by HPLC analysis; format: physicochemical; conditions: buffer; how it was run: as §3
# Translocator protein [52] = target: Translocator protein (Homo sapiens, UniProt P30536); test: Displacement of [3H]PK11195 from TSPO in human U-87 MG cells after 1 hr by liquid scintillation counting analysis; format: cell-based
# [53] = Metabolic stability in human liver S9 fraction assessed as compound remaining at 1 uM after 30 mins; format: ADME, subcellular; conditions: read-out: Stability
# Translocator protein [54] = target: Translocator protein (Rattus norvegicus, UniProt P16257); test: Displacement of [3H]PK11195 from Sprague-Dawley rat kidney TSPO after 1 hr by liquid scintillation counting analysis
# Sequence of Translocator protein (Rattus norvegicus, UniProt P16257) (P16257 whole entry, looked up): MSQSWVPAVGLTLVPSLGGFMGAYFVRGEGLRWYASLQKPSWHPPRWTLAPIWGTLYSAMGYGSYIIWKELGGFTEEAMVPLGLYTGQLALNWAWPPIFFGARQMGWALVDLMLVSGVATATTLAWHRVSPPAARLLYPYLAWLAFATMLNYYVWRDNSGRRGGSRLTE
# [55] = Displacement of [3H]batrachotoxin from rat brain sodium channel site 2; format: tissue-based
# [56] = Metabolic stability in rat liver S9 fraction assessed as compound remaining at 1 uM after 30 mins in presence of NADPH; format: ADME, subcellular; conditions: read-out: Stability
structure (smiles),measurement,setting,value
CN(C(=O)Cn1c(=O)oc2ccc(-c3ccc(OC(F)(F)F)cc3)cc21)c1cccnc1.Cl,Kp,[1],1.3
same,solubility,[2],23 µg/mL
same,Activity,Mus musculus,Toxic
CN(C(=O)Cn1c(=O)oc2ccc(-c3cccnc3)cc21)c1ccc(C(F)(F)F)cc1 [listing 1 of 2 here],inhibition,[3],inactive
same,inhibition,Rattus norvegicus [4],inactive
same,inhibition,[5],inactive
same,inhibition,[6],inactive
same,inhibition,[7],inactive
same,inhibition,[8],inactive
same,inhibition,[9],inactive
same,inhibition,Rattus norvegicus [10],inactive
same,inhibition,Rattus norvegicus [11],inactive
same,inhibition,[12],inactive
same,inhibition,[13],inactive
same,inhibition,[14],inactive
same,inhibition,[15],inactive
same,inhibition,Rattus norvegicus [16],inactive
same,inhibition,[17],inactive
same,inhibition,[18],inactive
same,inhibition,[19],inactive
same,inhibition,[20],inactive
same,inhibition,[21],inactive
same,inhibition,[22],inactive
same,inhibition,[23],inactive
same,inhibition,[24],inactive
same,inhibition,[25],inactive
same,inhibition,[26],inactive
same,inhibition,[27],inactive
same,inhibition,[28],inactive
same,inhibition,[29],inactive
same,inhibition,[30],inactive
same,inhibition,[31],inactive
same,inhibition,[32],inactive
same,Activity,Rattus norvegicus [33],Active
same,inhibition,[34],inactive
same,inhibition,[35],inactive
same,inhibition,[36],inactive
same,inhibition,[37],inactive
same,inhibition,[38],inactive
same,inhibition,Rattus norvegicus [39],0%
same,inhibition,Rattus norvegicus [40],inactive
same,inhibition,Rattus norvegicus [41],inactive
same,inhibition,Rattus norvegicus [42],inactive
same,inhibition,[43],inactive
same,inhibition,Rattus norvegicus [44],inactive
same,inhibition,Homo sapiens,inactive
same,inhibition,[45],inactive
same,inhibition,[46],inactive
same,inhibition,[47],inactive
same,inhibition,[48],inactive
same,inhibition,Mesocricetus auratus,inactive
CN(C(=O)Cn1c(=O)oc2ccc(-c3cccnc3)cc21)c1ccc(C(F)(F)F)cc1 [listing 2 of 2 here],inhibition (INH),[49],Not Active
same,solubility,[50],420 µg/mL
same,solubility,[51],1 µg/mL
same,Ki,Translocator protein [52],8 nM
same,"remaining at 0.5 h, 1 µM",[53],84%
same,Ki,Translocator protein [54],8.6 nM
same,IC50,[55],> 10000 nM
same,"remaining at 0.5 h, 1 µM",[56],38%
